High-throughput results as filed in PubChem BioAssay.
HTRA1 inhibitor – HTRA1 (human) protease inhibition; Q92743; AID 504803; inhibition, % at 5.96 µM; 340,000 compounds, 0.5% hits; recombinant HTRA1, FP-rhodamine activity-based probe, fluorescence polarization; in the data active = inhibition above about 36%;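 also: 0% = enzyme with DMSO and 100% = wells lacking enzyme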
Target sequence (Q92743 whole entry, looked up): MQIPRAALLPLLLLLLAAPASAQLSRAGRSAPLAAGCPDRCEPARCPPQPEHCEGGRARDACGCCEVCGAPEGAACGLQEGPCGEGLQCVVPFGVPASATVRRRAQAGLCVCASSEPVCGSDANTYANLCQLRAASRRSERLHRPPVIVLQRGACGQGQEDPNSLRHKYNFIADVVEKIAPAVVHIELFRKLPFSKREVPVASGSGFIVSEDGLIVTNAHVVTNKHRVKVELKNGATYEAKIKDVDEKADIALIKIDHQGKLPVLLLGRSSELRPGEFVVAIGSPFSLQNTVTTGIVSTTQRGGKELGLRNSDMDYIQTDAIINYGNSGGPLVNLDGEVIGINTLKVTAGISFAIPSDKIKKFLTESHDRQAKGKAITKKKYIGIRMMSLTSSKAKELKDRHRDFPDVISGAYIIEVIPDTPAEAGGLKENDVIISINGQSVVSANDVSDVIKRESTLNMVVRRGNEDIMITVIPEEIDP
SIAE inh – blocks human sialic acid acetylesterase; Q9HAT2; SIAE FP-Rh probe binding, fluorescence polarization; inhibition, % at 9.66 µM; 370,000 compounds, 0.69% hits; AID 1053197;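 active = inhibition above a cutoff: mean of compounds within the control limits plus 3 SD of those, cut at about 17% in these data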;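 also: 0% = plate median of compound wells and 100% = probe without SIAE protein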
PRMT1 FP inh – PRMT1 (human) inhibition, primary screen. inhibition, % at 2.79 µM. 370,000 compounds, 1.3% hits. recombinant PRMT1, activity-based probe fluorescence polarization;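 active = inhibition above about 21% made by adding two undisclosed values, limit read from the data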
ABHD4 inh – ABHD4 (mouse) inhibition, primary FP screen. Q8VD66. purified mABHD4, FP-Rh probe fluorescence polarization. inhibition, % at 8.92 µM. 370,000 compounds, 0.54% hits;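 active = inhibition exceeding the mean over every tested compound plus 3 SD, cut at about 30% in these data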;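 also: 0% = plate median of compound wells and 100% = S159A mutant with DMSO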
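assay system = mABHD4 protein | compound dosing = single nominal dose of 8.92 µM, 0.89% DMSO final | read-out basis = percent inhibition of probe binding, normalized to plate controls | schedule = Enzyme–compound pre-incubation 45 min, then probe 60 min, both 25 °C | detection = fluorescence polarization, excitation 525 nm, emission 598 nm, BODIPY TMR filters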
rCAG binder – binds r(CAG) RNA repeats; AID 651821; 370,000 compounds, 1.3% hits; inhibition, % at 3 µM; r(CAG) RNA repeat, TO-PRO-1 dye displacement fluorescence;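 active = inhibition above the plate cutoff, the mean of all test compounds on that plate plus 3 SD, cut at about 35% in these data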;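 also: 0% = DMSO alone and 100% = 100 µM mitoxantrone as full dye displacement; higher means more dye released from RNA so lower well fluorescence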
PRMT1 confirm – confirmation of human PRMT1 inhibitors. shares compounds with PRMT1 FP inh. inhibition, % at 2.79 µM. recombinant His-PRMT1, activity-based probe fluorescence polarization. 3,300 compounds, 42% hits. AID 687036;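 active = mean inhibition across replicates above the hit cutoff derived for the earlier primary screen, cut at about 22% in these data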
Active calls of the source: *. A selection: hits, their analogues and other compounds. The true share with any hit is near 3.3%.

`CC1=C(C(=O)O)N2C(=O)C(NC(=O)c3nn(C)c(C)c3Cl)C2SC1` (stereo not drawn) gave HTRA1 inhibitor -8, SIAE inh -1, PRMT1 FP inh 29*, ABHD4 inh 4, rCAG binder 5 and PRMT1 confirm 38*.
Screening CC1(c2nnc(-c3ccc(F)cc3)o2)CC(c2cccc(Cl)c2)=NO1 (stereo not drawn) returned HTRA1 inhibitor -2, SIAE inh -2, PRMT1 FP inh -2, ABHD4 inh -19 and rCAG binder -3.
Screening Cc1ccc(CNC(=O)C2CCCN(C(=O)Nc3ccc(F)cc3)C2)cc1 (stereo not drawn) returned HTRA1 inhibitor 4, SIAE inh 1, PRMT1 FP inh 1, ABHD4 inh -3 and rCAG binder -5.
For C=CCOc1c(Br)cc(CNc2ccc3[nH]c(=O)[nH]c3c2)cc1OCC the results were HTRA1 inhibitor 1, SIAE inh 7, PRMT1 FP inh 30*, ABHD4 inh 12, rCAG binder -1 and PRMT1 confirm 15.
Screening CCCCN1C(=O)CC(SC2CC(=O)N(CCCC)C2=O)C1=O (stereo not drawn) returned HTRA1 inhibitor 9, SIAE inh 1, PRMT1 FP inh 57*, ABHD4 inh -13, rCAG binder -2 and PRMT1 confirm 17.
Screening CC(CC(=O)c1cccs1)CC(=O)c1cccs1 returned HTRA1 inhibitor -1, SIAE inh -1, PRMT1 FP inh 0, ABHD4 inh 4 and rCAG binder -4.
`COc1ccccc1NC(=O)c1c(NC(=O)CCC(=O)O)sc2c1CCCCC2` gave HTRA1 inhibitor -4, SIAE inh -4, PRMT1 FP inh 32*, ABHD4 inh 1, rCAG binder 13 and PRMT1 confirm -1.
Cc1ccc(NS(=O)(=O)c2ccc3c(c2)n(C)c(=O)n3C)cc1C was read as HTRA1 inhibitor -4, SIAE inh -5, PRMT1 FP inh 25*, ABHD4 inh -13, rCAG binder 1 and PRMT1 confirm 8.
Screening NS(=O)(=O)c1cccc(NC(=O)CSc2nc3ccccc3c(=O)n2Cc2ccco2)c1 returned HTRA1 inhibitor -9, SIAE inh -1, PRMT1 FP inh 80*, ABHD4 inh -5, rCAG binder 18 and PRMT1 confirm 6.
`Cc1cc(COc2ccccc2)oc1C(=O)O` gave HTRA1 inhibitor -1, SIAE inh -4, PRMT1 FP inh 0, ABHD4 inh -1 and rCAG binder 2.
O=C(O)c1ccccc1SC1CC(=O)N(c2ccccc2)C1=O (stereo not drawn) was read as HTRA1 inhibitor -2, SIAE inh 0, PRMT1 FP inh 66*, ABHD4 inh 10, rCAG binder -2 and PRMT1 confirm 23*.
Screening Nc1[nH]c(C(=O)c2ccccc2)c(-c2ccc(Cl)cc2)c1C(=O)NCCC1=CCCCC1 returned SIAE inh 6, PRMT1 FP inh -3 and ABHD4 inh 5.
Screening O=C(Nc1ccncc1)c1ccc(Cl)c(Cl)c1 returned HTRA1 inhibitor -5, SIAE inh 2, PRMT1 FP inh 28*, ABHD4 inh -8, rCAG binder 0 and PRMT1 confirm -5.
For CC(C)c1nnc(N2C(=O)C(O)=C(C(=O)c3cccs3)C2c2ccccc2)s1 (stereo not drawn) the results were HTRA1 inhibitor -10, SIAE inh -21, PRMT1 FP inh 79*, ABHD4 inh -23, rCAG binder -73 and PRMT1 confirm 76*.
`COc1ccc(C(=O)NC(=S)NC2CCSC2=O)cc1` (stereo not drawn) gave HTRA1 inhibitor -1, SIAE inh 7, PRMT1 FP inh 29*, ABHD4 inh -4, rCAG binder 3 and PRMT1 confirm 7.
`O=C(NNc1nc2c(F)cccc2s1)c1ccc(F)cc1` gave HTRA1 inhibitor 11, SIAE inh 8, PRMT1 FP inh 1, ABHD4 inh 7 and rCAG binder 3.
O=C(CSc1nc2ccccc2nc1N1CCCCC1)N1CCN(C(c2ccccc2)c2ccc(Cl)cc2)CC1 (stereo not drawn) was read as SIAE inh -1, PRMT1 FP inh 0, ABHD4 inh -7 and rCAG binder 7.
`COc1ccc(C2C(C(=O)c3cccs3)=C(O)C(=O)N2c2nncs2)cc1` (stereo not drawn) gave HTRA1 inhibitor -1, SIAE inh 4, PRMT1 FP inh 75*, ABHD4 inh 3, rCAG binder -122 and PRMT1 confirm 99*.
For Cc1ncc(CN2CCC(N3CCC(C(=O)N4CCCC4)CC3)CC2)s1 the results were HTRA1 inhibitor 3.
O=[N+]([O-])c1ccc(Cl)c(S(=O)(=O)Nc2ccc(-c3ccc(N4CCOCC4)nn3)cc2)c1 was read as HTRA1 inhibitor -4, SIAE inh 0, PRMT1 FP inh 0, ABHD4 inh 4 and rCAG binder 27.
COc1ccc(/C=C2\CCc3c2nc2ccccc2c3C(=O)O)cc1OC was read as HTRA1 inhibitor 8, SIAE inh 9, PRMT1 FP inh 79*, ABHD4 inh 12, rCAG binder 19 and PRMT1 confirm 12.
O=C(N/N=C/c1ccc(O)cc1)c1ccncc1 was read as HTRA1 inhibitor 5, SIAE inh 11, PRMT1 FP inh -4, ABHD4 inh -4 and rCAG binder 0.
For O=C(CCCOc1ccc(Cl)cc1)Nc1cccc(C(=O)O)c1 the results were HTRA1 inhibitor 4, SIAE inh -6, PRMT1 FP inh 0, ABHD4 inh -8 and rCAG binder 3.
For COc1ccc(C(=O)NN2C(=O)C3C4C=CC(O4)C3C2=O)cc1 (stereo not drawn) the results were HTRA1 inhibitor 5, SIAE inh 0, PRMT1 FP inh 49*, ABHD4 inh -4, rCAG binder 2 and PRMT1 confirm 11.
For COCC(=O)N(C[C@H]1[C@H](c2ccccc2)[C@@H](CO)N1C(=O)NC(C)C)C(C)C the results were SIAE inh 2, PRMT1 FP inh 3, ABHD4 inh 3 and rCAG binder -1.
For CCN(CC)C(=O)CC[C@H]1CC[C@]2(CCCN(S(=O)(=O)C3CCCCC3)C2)O1 the results were SIAE inh 1, PRMT1 FP inh -3, ABHD4 inh -3 and rCAG binder -2.
O=C(O)CCC(=O)Nc1ccc(F)cc1 was read as HTRA1 inhibitor -9, SIAE inh 4, PRMT1 FP inh 2, ABHD4 inh 0 and rCAG binder -1.
`CC(C)c1ccccc1NC(=O)COC(=O)c1ccc(Cl)c(S(=O)(=O)N2CCCCCC2)c1` gave HTRA1 inhibitor 0, SIAE inh -1, PRMT1 FP inh -2, ABHD4 inh 0 and rCAG binder 1.
`CCOC(=O)C1CCN(Cc2cnc(NC(=O)OC)s2)CC1` gave HTRA1 inhibitor -1, SIAE inh -3, PRMT1 FP inh -2, ABHD4 inh 9 and rCAG binder -6.
CCOc1ccc(CCNC(=O)CS(=O)Cc2nc(-c3ccc(C)cc3)oc2C)cc1OCC (stereo not drawn) was read as HTRA1 inhibitor -6, SIAE inh -5, PRMT1 FP inh -5, ABHD4 inh -8 and rCAG binder -1.
